Laboratory results published in ChEMBL document CHEMBL5303300, “EUbOPEN Chemogenomics Library - Multiplex” (2023).
Several values for one entry are separate records, joined by “and”; a condition that tells them apart may be missing. Identical values can stand only once.

Columns and labels:
Type in all cases: toxicity, cell-based
Fibroblast = experiment: Multiplex assay against human fibroblast; details: number of replicates 2
Procedure, shortened: (§1)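 On a CQ1 microscope at 37°C and 5% CO2, live cells were imaged after compound addition. They had been stained at seeding with Hoechst33342, BioTracker Green Microtubule Cytoskeleton Dye, MitoTracker Red and Annexin V Alexa Fluor 680. CellPathfinder machine-learning gating assigned cells to Hoechst high-intensity objects or normal cells, normal cells to healthy, pyknosed or fragmented nuclei, and pyknosed cells to mitotic or apoptotic. Tubulin, mitochondrial-mass and membrane-permeability phenotypes are per cents of healthy-nucleus cells.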

HEK-293T = experiment: Multiplex assay against HEK293T; details: human, number of replicates 2; procedure, shortened: as §1
U2OS = experiment: Multiplex assay against U2OS; details: human, number of replicates 2; procedure, shortened: as §1
[1] = 12 h, 1 µM, compound concentration 1 uM
[2] = 12 h, 10 µM, compound concentration 10 uM
[3] = 24 h, 1 µM, compound concentration 1 uM
[4] = 24 h, 10 µM, compound concentration 10 uM
[5] = 48 h, 1 µM, compound concentration 1 uM
[6] = 48 h, 10 µM, compound concentration 10 uM

## Br.Cc1cccc(C2CN(C)CCc3c2cc(O)c(O)c3Cl)c1 (stereo not given)
Fibroblast; [1]
  Population Apoptotic (%): 50% and 47%
  Population Fragmented Nuclei (%): 10% and 13%
  Population Healthy Nuclei (%): 79%
  Population Hoechst High Intensity Objects (%): 0%
  Population Membrane Permeable-Phenotype (%): 1% and 4%
  Population Mitochondria Different-Phenotype (%): 0% and 1%
  Population Mitotic Cells (%): 50% and 52%
  Population Normal (%): 100%
  Population Pyknosed Nuclei (%): 10% and 6%
  Population Tubulin-Different-Phenotype (%): 9% and 5%
  Total Cell Count: 210 and 248
Fibroblast; [2]
  Population Apoptotic (%): 68% and 66%
  Population Fragmented Nuclei (%): 11% and 13%
  Population Healthy Nuclei (%): 77% and 78%
  Population Hoechst High Intensity Objects (%): 0%
  Population Membrane Permeable-Phenotype (%): 2%
  Population Mitochondria Different-Phenotype (%): 1% and 5%
  Population Mitotic Cells (%): 31% and 33%
  Population Normal (%): 99% and 100%
  Population Pyknosed Nuclei (%): 11% and 8%
  Population Tubulin-Different-Phenotype (%): 10% and 11%
  Total Cell Count: 167 and 173
Fibroblast; [3]
  Population Apoptotic (%): 57% and 53%
  Population Fragmented Nuclei (%): 10% and 14%
  Population Healthy Nuclei (%): 82% and 80%
  Population Hoechst High Intensity Objects (%): 0%
  Population Membrane Permeable-Phenotype (%): 1%
  Population Mitochondria Different-Phenotype (%): 0% and 1%
  Population Mitotic Cells (%): 42% and 46%
  Population Normal (%): 99% and 100%
  Population Pyknosed Nuclei (%): 6% and 5%
  Population Tubulin-Different-Phenotype (%): 8% and 3%
  Total Cell Count: 205 and 242
Fibroblast; [4]
  Population Apoptotic (%): 50% and 70%
  Population Fragmented Nuclei (%): 10% and 15%
  Population Healthy Nuclei (%): 79% and 78%
  Population Hoechst High Intensity Objects (%): 0%
  Population Membrane Permeable-Phenotype (%): 3% and 0%
  Population Mitochondria Different-Phenotype (%): 0%
  Population Mitotic Cells (%): 50% and 30%
  Population Normal (%): 100%
  Population Pyknosed Nuclei (%): 9% and 5%
  Population Tubulin-Different-Phenotype (%): 8% and 7%
  Total Cell Count: 165 and 174
Fibroblast; [5]
  Population Apoptotic (%): 50% and 62%
  Population Fragmented Nuclei (%): 13%
  Population Healthy Nuclei (%): 80% and 83%
  Population Hoechst High Intensity Objects (%): 0%
  Population Membrane Permeable-Phenotype (%): 1% and 2%
  Population Mitochondria Different-Phenotype (%): 1% and 0%
  Population Mitotic Cells (%): 50% and 37%
  Population Normal (%): 99% and 100%
  Population Pyknosed Nuclei (%): 5% and 3%
  Population Tubulin-Different-Phenotype (%): 4% and 1%
  Total Cell Count: 211 and 238
Fibroblast; [6]
  Population Apoptotic (%): 44% and 100%
  Population Fragmented Nuclei (%): 12% and 15%
  Population Healthy Nuclei (%): 82%
  Population Hoechst High Intensity Objects (%): 0%
  Population Membrane Permeable-Phenotype (%): 2% and 0%
  Population Mitochondria Different-Phenotype (%): 0%
  Population Normal (%): 100%
  Population Pyknosed Nuclei (%): 5% and 1%
  Population Tubulin-Different-Phenotype (%): 3% and 4%
  Total Cell Count: 178 and 170
HEK-293T; [1]
  Population Apoptotic (%): 15% and 42%
  Population Fragmented Nuclei (%): 4% and 3%
  Population Healthy Nuclei (%): 87% and 86%
  Population Hoechst High Intensity Objects (%): 9% and 4%
  Population Membrane Permeable-Phenotype (%): 3% and 2%
  Population Mitochondria Different-Phenotype (%): 11% and 15%
  Population Mitotic Cells (%): 84% and 57%
  Population Normal (%): 90% and 95%
  Population Pyknosed Nuclei (%): 8% and 10%
  Population Tubulin-Different-Phenotype (%): 50%
  Total Cell Count: 707 and 682
HEK-293T; [2]
  Population Apoptotic (%): 52% and 53%
  Population Fragmented Nuclei (%): 3% and 4%
  Population Healthy Nuclei (%): 88% and 81%
  Population Hoechst High Intensity Objects (%): 8% and 7%
  Population Membrane Permeable-Phenotype (%): 1% and 2%
  Population Mitochondria Different-Phenotype (%): 27% and 22%
  Population Mitotic Cells (%): 47% and 46%
  Population Normal (%): 91% and 92%
  Population Pyknosed Nuclei (%): 7% and 14%
  Population Tubulin-Different-Phenotype (%): 63% and 57%
  Total Cell Count: 523 and 513
HEK-293T; [3]
  Population Apoptotic (%): 36% and 32%
  Population Fragmented Nuclei (%): 5%
  Population Healthy Nuclei (%): 89%
  Population Hoechst High Intensity Objects (%): 7% and 8%
  Population Membrane Permeable-Phenotype (%): 3% and 1%
  Population Mitochondria Different-Phenotype (%): 3% and 5%
  Population Mitotic Cells (%): 63% and 68%
  Population Normal (%): 92% and 91%
  Population Pyknosed Nuclei (%): 4% and 5%
  Population Tubulin-Different-Phenotype (%): 28% and 35%
  Total Cell Count: 1088 and 1072
HEK-293T; [4]
  Population Apoptotic (%): 26% and 51%
  Population Fragmented Nuclei (%): 7% and 5%
  Population Healthy Nuclei (%): 87% and 89%
  Population Hoechst High Intensity Objects (%): 7%
  Population Membrane Permeable-Phenotype (%): 2% and 3%
  Population Mitochondria Different-Phenotype (%): 11% and 10%
  Population Mitotic Cells (%): 73% and 48%
  Population Normal (%): 92%
  Population Pyknosed Nuclei (%): 4% and 5%
  Population Tubulin-Different-Phenotype (%): 53% and 49%
  Total Cell Count: 768 and 746
HEK-293T; [5]
  Population Apoptotic (%): 7% and 15%
  Population Fragmented Nuclei (%): 16% and 12%
  Population Healthy Nuclei (%): 80% and 84%
  Population Hoechst High Intensity Objects (%): 12% and 10%
  Population Membrane Permeable-Phenotype (%): 6% and 4%
  Population Mitochondria Different-Phenotype (%): 0% and 1%
  Population Mitotic Cells (%): 92% and 84%
  Population Normal (%): 87% and 89%
  Population Pyknosed Nuclei (%): 2% and 3%
  Population Tubulin-Different-Phenotype (%): 15% and 19%
  Total Cell Count: 2930 and 2368
HEK-293T; [6]
  Population Apoptotic (%): 10% and 21%
  Population Fragmented Nuclei (%): 12%
  Population Healthy Nuclei (%): 84%
  Population Hoechst High Intensity Objects (%): 11%
  Population Membrane Permeable-Phenotype (%): 9% and 6%
  Population Mitochondria Different-Phenotype (%): 0% and 1%
  Population Mitotic Cells (%): 89% and 78%
  Population Normal (%): 88%
  Population Pyknosed Nuclei (%): 2%
  Population Tubulin-Different-Phenotype (%): 22% and 26%
  Total Cell Count: 1797 and 1636
U2OS; [1]
  Population Apoptotic (%): 80% and 65%
  Population Healthy Nuclei (%): 61% and 87%
  Population Hoechst High Intensity Objects (%): 0%
  Population Membrane Permeable-Phenotype (%): 0%
  Population Mitochondria Different-Phenotype (%): 0%
  Population Mitotic Cells (%): 20% and 35%
  Population Normal (%): 100%
  Population Pyknosed Nuclei (%): 10% and 7%
  Population Tubulin-Different-Phenotype (%): 51% and 83%
U2OS; [2]
  Population Fragmented Nuclei (%): 4% and 14%
  Population Healthy Nuclei (%): 88% and 80%
  Population Hoechst High Intensity Objects (%): 0%
  Population Membrane Permeable-Phenotype (%): 1% and 0%
  Population Mitochondria Different-Phenotype (%): 1% and 0%
  Population Mitotic Cells (%): 41% and 100%
  Population Normal (%): 100%
  Population Pyknosed Nuclei (%): 7% and 4%
  Population Tubulin-Different-Phenotype (%): 88% and 35%
U2OS; [3]
  Population Apoptotic (%): 56% and 50%
  Population Healthy Nuclei (%): 91% and 73%
  Population Hoechst High Intensity Objects (%): 0%
  Population Membrane Permeable-Phenotype (%): 0% and 3%
  Population Mitochondria Different-Phenotype (%): 0%
  Population Mitotic Cells (%): 43% and 50%
  Population Normal (%): 100%
  Population Pyknosed Nuclei (%): 6% and 13%
  Population Tubulin-Different-Phenotype (%): 85% and 48%
U2OS; [4]
  Population Apoptotic (%): 58% and 50%
  Population Healthy Nuclei (%): 89% and 62%
  Population Hoechst High Intensity Objects (%): 0%
  Population Membrane Permeable-Phenotype (%): 0% and 10%
  Population Mitochondria Different-Phenotype (%): 1% and 0%
  Population Mitotic Cells (%): 41% and 50%
  Population Normal (%): 100%
  Population Pyknosed Nuclei (%): 8% and 12%
  Population Tubulin-Different-Phenotype (%): 83% and 40%
U2OS; [5]
  Population Apoptotic (%): 42% and 46%
  Population Healthy Nuclei (%): 72% and 90%
  Population Hoechst High Intensity Objects (%): 0%
  Population Membrane Permeable-Phenotype (%): 2% and 0%
  Population Mitochondria Different-Phenotype (%): 0%
  Population Mitotic Cells (%): 57% and 53%
  Population Normal (%): 100%
  Population Pyknosed Nuclei (%): 11% and 5%
  Population Tubulin-Different-Phenotype (%): 60% and 91%
U2OS; [6]
  Population Apoptotic (%): 50% and 67%
  Population Healthy Nuclei (%): 73% and 91%
  Population Hoechst High Intensity Objects (%): 0%
  Population Membrane Permeable-Phenotype (%): 4% and 0%
  Population Mitochondria Different-Phenotype (%): 4% and 0%
  Population Mitotic Cells (%): 50% and 32%
  Population Normal (%): 100%
  Population Pyknosed Nuclei (%): 13% and 6%
  Population Tubulin-Different-Phenotype (%): 63% and 88%
